Residue numbers refer to the chain shown, from its start. Names may count otherwise.
B1: BMP-7: Bone Morphogenetic Protein ligand provided by Stryker Biotech; BMPR-II ligand (protein)
chain: STGSKQRSQNRSKTPKNQEALRMANVAENSSSDQRQACKKHELYVSFRDLGWQDWIIAPEGYAAYYCEGECAFPLNSYMNATNHAIVQTLVHFINPETVPKPCCAPTQLNAISVLYFDDSSNVILKKYRNMVVRACGCH
B2: ActR-IIB Wild type: human recombinant ActR-IIB receptor extracellular domain (ECD), wild type, expressed in E. coli (protein, UniProt Q13705 19-137, looked up)
extracellular domain: SGRGEAETRECIYYNANWELERTNQSGLERCEGEQDKRLHCYASWRNSSGTIELVKKGCWLDDFNCYDRQECVATEENPQVYFCCCEGNFCNERFTHLPEAGGPEVTYEPPPTAPTLLT
modifications: extracellular domain
B3: S107P: BMPR-II ECD naturally occurring single-amino-acid-substitution mutant S107P (protein)
chain: ASQNQERLCAFKDPYQQDLGIGESRISHENGTILCSKGSTCYGLWEKSKGDINLVKQGCWSHIGDPQECHYEECVVTTTPPPIQNGTYRFCCCSTDLCNVNFTENFPPPDTTPLSPPHSFNRDET
modifications: left off: TRX, N-terminal, cleaved | His6, C-terminal, state not stated
B4: BMPR-II Wild type: human recombinant BMPR-II receptor extracellular domain (ECD), wild type, expressed in E. coli (protein)
chain: B3 chain with P82S
modifications: left off: TRX, N-terminal, cleaved | His6, C-terminal, state not stated
B5: Y40R: BMPR-II ECD single-amino-acid-substitution mutant Y40R (protein)
chain: B3 chain with Y15R, P82S
modifications: left off: TRX, N-terminal, cleaved | His6, C-terminal, state not stated
B6: Y40G: BMPR-II ECD single-amino-acid-substitution mutant Y40G (protein)
chain: B3 chain with Y15G, P82S
modifications: left off: TRX, N-terminal, cleaved | His6, C-terminal, state not stated
B7: Y40Q: BMPR-II ECD single-amino-acid-substitution mutant Y40Q (protein)
chain: B3 chain with Y15Q, P82S
modifications: left off: TRX, N-terminal, cleaved | His6, C-terminal, state not stated
B8: G47N: BMPR-II ECD naturally occurring single-amino-acid-substitution mutant G47N (protein)
chain: B3 chain with G22N, P82S
modifications: left off: TRX, N-terminal, cleaved | His6, C-terminal, state not stated
B9: Y40P: BMPR-II ECD single-amino-acid-substitution mutant Y40P (protein)
chain: B3 chain with Y15P, P82S
modifications: left off: TRX, N-terminal, cleaved | His6, C-terminal, state not stated

system: BMP-7-stimulated OC promoter activity in fetal rat calvaria (FRC) cells; test: Osteocalcin promoter-Luciferase; format: cell-based; conditions: BMP-7 alone, 6 nM
In short: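 Primary fetal rat calvaria cells were grown in αMEM+10% FBS and transfected with an OC promoter-luciferase plasmid via FuGENE 6 in OPTI medium with 8 U hyaluronidase. After 5 h, fresh medium was added overnight. Cells were then treated 24 h with 6 nM BMP-7, alone or with 20-fold molar excess soluble receptor ECD. Luciferase was read in lysates; mean±SEM of three independent measurements.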

| Molecule | Stimulation of OC promoter activity beyond the empty plasmid control |
| --- | --- |
| B1 | 14 fold |

system: not listed separately; test: Energy transfer; format: binding; conditions: value in parenthesis
In short: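 Human receptor ECDs (wild-type, mutants, chimeras) were made as TRX/His-tag fusions in E. coli BL21(DE3), cut with thrombin, and purified by Ni-NTA, gel filtration and C18. Protein was quantified by A280. bis-ANS was diluted from a 10 mM DMF stock into 50 mM Tris-HCl pH 7.5, 150 mM NaCl. Tryptophan was excited at 295 nm, emission read 310–600 nm at 25°C, and K′ derived from energy transfer to bis-ANS, normalized to wild-type.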

| Molecule | Relative K′ of bis-ANS (energy transfer), normalized to wild-type |
| --- | --- |
| B2 | 1.0 |
| B3 | 0.9 |
| B4 | 1.0 |
| B5 | 0.9 |
| B6 | 0.6 |
| B7 | 1.9 |
| B8 | 2.3 |
| B9 | 1.6 |

system: not listed separately; test: bis-ANS fluorescence titration of receptor ECDs; format: binding; conditions: value in parenthesis
In short: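 Receptor ECDs were expressed in E. coli as TRX/His-tag fusions, thrombin-cleaved, and purified (Ni-NTA, gel filtration, C18), then quantified by A280. bis-ANS was diluted from a 10 mM DMF stock into 50 mM Tris-HCl pH 7.5, 150 mM NaCl and titrated against fixed protein. Peak fluorescence versus dye concentration was fitted to a Hill equation for apparent K′, normalized to wild-type.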

| Molecule | Relative K′ of bis-ANS (Hill Eq.), normalized to wild-type |
| --- | --- |
| B2 | 1.0 |
| B3 | 1.0 |
| B4 | 1.0 |
| B5 | 1.1 |
| B6 | 0.3 |
| B7 | 2.4 |
| B8 | 2.9 |
| B9 | 1.8 |
